Compounds with a hit are over-represented: about 1.9% of the library has one in this group of screens.
sPLA2-III inh – human group III sPLA2 inhibitors, primary screen, biochemical, QFRET, BODIPY PC-A2 liposome substrate; QFRET BODIPY PC-A2 liposome hydrolysis, fluorescence; inhibition, % at 12.2 µM; actives 0.56% (n = 370,000); Group 3 secretory phospholipase A2 (Homo sapiens), Q9NZ20;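 active = inhibition above mean plus 3 SD of compounds lying within the high and low control bounds, cut at about 19% in these data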;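 also: 0% = median of test compound wells and 100% = no enzyme DMSO wells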
PLC-beta3 inh – human PLC-beta3 inhibitors, primary screen, biochemical, fluorescence; actives 0.18% (n = 370,000); inhibition, % at 12.2 µM; AID 720704, 2013; 1-phosphatidylinositol 4,5-bisphosphate phosphodiesterase beta-3 (Homo sapiens), Q01970; Purified PLC-beta3, fluorogenic substrate;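 also: 0% = median of compound wells on plate and 100% = full blocker control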
Target sequence (Q01970 whole entry, looked up): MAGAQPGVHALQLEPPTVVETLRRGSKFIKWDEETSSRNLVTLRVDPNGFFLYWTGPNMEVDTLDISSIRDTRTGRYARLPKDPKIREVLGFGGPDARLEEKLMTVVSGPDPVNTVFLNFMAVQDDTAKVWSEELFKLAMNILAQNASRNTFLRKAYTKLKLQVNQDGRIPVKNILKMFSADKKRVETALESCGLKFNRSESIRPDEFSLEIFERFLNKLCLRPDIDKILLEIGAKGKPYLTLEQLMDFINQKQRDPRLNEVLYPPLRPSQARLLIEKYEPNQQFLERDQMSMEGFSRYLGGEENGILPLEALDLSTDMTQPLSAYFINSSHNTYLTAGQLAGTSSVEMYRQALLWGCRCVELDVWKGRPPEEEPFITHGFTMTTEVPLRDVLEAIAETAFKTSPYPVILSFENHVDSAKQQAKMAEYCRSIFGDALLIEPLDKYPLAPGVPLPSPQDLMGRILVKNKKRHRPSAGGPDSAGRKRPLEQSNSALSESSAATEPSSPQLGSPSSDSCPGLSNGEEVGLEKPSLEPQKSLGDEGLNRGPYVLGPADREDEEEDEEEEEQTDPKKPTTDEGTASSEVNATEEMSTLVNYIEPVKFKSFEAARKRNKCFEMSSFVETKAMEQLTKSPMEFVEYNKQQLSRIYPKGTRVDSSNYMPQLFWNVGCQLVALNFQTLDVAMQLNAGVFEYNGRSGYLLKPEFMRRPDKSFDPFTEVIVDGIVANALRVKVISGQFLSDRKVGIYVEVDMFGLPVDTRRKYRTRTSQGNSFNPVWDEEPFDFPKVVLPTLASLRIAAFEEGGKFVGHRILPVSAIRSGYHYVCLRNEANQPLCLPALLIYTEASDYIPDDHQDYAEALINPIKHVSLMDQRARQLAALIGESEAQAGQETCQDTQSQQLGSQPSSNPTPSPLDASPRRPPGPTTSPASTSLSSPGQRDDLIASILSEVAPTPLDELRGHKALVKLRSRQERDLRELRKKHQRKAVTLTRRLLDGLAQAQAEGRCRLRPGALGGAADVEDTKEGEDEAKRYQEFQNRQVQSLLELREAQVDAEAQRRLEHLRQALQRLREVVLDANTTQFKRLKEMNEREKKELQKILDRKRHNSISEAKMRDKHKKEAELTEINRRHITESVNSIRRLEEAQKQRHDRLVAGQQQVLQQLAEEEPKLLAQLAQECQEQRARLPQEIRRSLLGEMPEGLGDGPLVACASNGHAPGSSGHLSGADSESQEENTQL
PLCg1 inh – PLC-gamma1 enzyme inhibitors, primary screen, biochemical, fluorescence, purified enzyme; actives 0.84% (n = 370,000); fluorogenic substrate; 1-phosphatidylinositol 4,5-bisphosphate phosphodiesterase gamma-1 (Homo sapiens), P19174; inhibition, % at 12.2 µM; in the data active = inhibition above about 9.5%
DAGLB inh – DAGLB lipase inhibitors, primary screen, biochemical, fluorescence, HTS | Diacylglycerol lipase-beta (Homo sapiens), Q8NCG7 | HEK293T DAGLB membrane lysate, EnzChek fluorogenic substrate | inhibition, % at 5.17 µM | actives 0.059% (n = 340,000) | AID 504411, 2011; in the data active = inhibition above about 34%;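 also: 0% = enzyme with vehicle and 100% = wells lacking enzyme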
TbMetRS inhib – T. brucei MetRS inhibitors, primary screen, biochemical, luminescence; actives 0.4% (n = 360,000); purified T. brucei MetRS, ATP depletion, Kinase-Glo luminescence; inhibition, % at 11.9 µM; methionyl-tRNA synthetase (Trypanosoma brucei brucei); AID 624268, 2012;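 active = inhibition above a per-plate cutoff of the control wells' mean inhibition plus 3 SD, cut at about 5.5% in these data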;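 also: 0% = DMSO wells median and 100% = median of wells with control inhibitor compound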
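Material – parasite MetRS enzyme · Medium – HEPES-MgCl2-KCl buffer plus DTT, spermine, BSA, pyrophosphatase · Reagent – ATP, methionine and E. coli bulk tRNA substrates · Times – 15 min enzyme-compound preincubation, 2 h reaction, 10 min detection, 25 °C · Measured by – luminescence of leftover ATP · Evaluation – percent inhibition relative to median high and low control wells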
PLCg1 ctr – PLC-gamma1 enzyme inhibitors, counter-screen for PLC-beta3 inhibitor project, biochemical, fluorescence; shares compounds with PLCg1 inh; purified PLC-gamma1, fluorogenic substrate; inhibition, % at 12.3 µM; actives 3.1% (n = 3,300); AID 743258, 2014; in the data active = inhibition above about 9.5%
PLCbeta3 conf – PLC-beta3 inhibitor confirmation, biochemical, fluorescence, purified enzyme; shares compounds with PLCg1 inh; fluorogenic substrate fluorescence; inhibition, % at 12.3 µM; actives 1% (n = 3,300)
The depositor's hits bear a star; . = no result shown. Rule as the data show it, unless noted: active = inhibition above about 11%; inactive = the rest.

SMILES | sPLA2-III inh | PLC-beta3 inh | PLCg1 inh | DAGLB inh | TbMetRS inhib | PLCg1 ctr | PLCbeta3 conf
CC(=O)c1cccc(NC(=O)Cc2cccs2)c1 | -3 | 1 | 1 | 0 | -1 | . | .
N/C(Cc1ccc(Cl)c(Cl)c1)=N\OC(=O)c1cccs1 | -7 | 12* | 9 | -24 | 0 | 3 | 10
CC[C@H]1C=C[C@@H](C(=O)NS(=O)(=O)c2ccc(C)cc2)N(C(C)=O)C1 | -3 | -15 | 41* | . | . | 38* | -15
CC(C)(C)OC(=O)N1CCC[C@H]1C(=O)N1CCC[C@H]1C(=O)NCc1ccc(F)cc1F | 5 | 3 | 2 | . | 0 | . | .
CCOC(=O)C1=C(C(=O)OCC)C2N(Cc3ccc(C#N)cc3)c3ccccc3[C@@]23C[C@@H](C(=O)OC)N(S(=O)(=O)c2ccc(C#N)cc2)C3=N1 (stereo not given in full) | -6 | 1 | 1 | . | . | . | .
Cc1ccc(-n2ncc3c(N4CCC(C(N)=O)CC4)ncnc32)c(C)c1 | 12 | 1 | 15* | 2 | -1 | 3 | 2
CCC[C@H]1[C@@H](OC(=O)NCc2ccco2)CC[C@@]23CCCN2C(=O)CCC[C@@H]13 | -1 | -2 | 0 | . | . | . | .
c1ccc(CN2C3=NCCN3c3ccccc32)cc1 | -1 | 0 | -1 | 3 | 1 | . | .
CC(C)CNC(=O)OCc1cn(Cc2cccc(F)c2)nn1 | 1 | -2 | 0 | . | . | . | .
O=C(c1ccccc1)N1CCN(C(=O)c2ccc(OC(F)(F)F)cc2)CC1 | 5 | 12* | 3 | 2 | 0 | -5 | -1
COC(=O)C1=C(C)N(Cc2ccccc2C(F)(F)F)C(=NCC2CC2)NC1c1cccc(F)c1 (stereo not given) | -7 | 4 | 3 | . | . | . | .
CCOC(=O)[C@]12CCCCC/C=C\1N(CCc1ccc(Cl)cc1)C(=O)[C@H]2CC(=O)NCCc1ccccc1OC | -17 | 0 | -3 | . | . | . | .
CN(C)c1ccc(C=C2C=Cc3ccccc32)cc1 | -3 | 2 | 0 | -4 | 0 | . | .
CN(C)S(=O)(=O)N1CCC(Oc2cccc(C(=O)NC3CCCCC3)c2)CC1 | 6 | -5 | 0 | 0 | 0 | . | .
CSC[C@H]1CN(c2ccccc2)C(=O)[C@@H]1CC(=O)Nc1ccccc1 | -7 | 9 | 9.5* | 0 | -1 | -6 | -1
NC(N)=NC(N)=Nc1ccc(SC(F)(F)F)cc1 | 19 | 2 | 11* | 0 | 0 | 8 | 2
Nn1cnnc1N/N=C/c1ccc(Cl)c([N+](=O)[O-])c1 | -2 | 5 | 12* | 0 | 1 | -4 | -1
Cc1cc(C)c(C)c(S(=O)(=O)N2CCC(C(=O)NCc3cccs3)CC2)c1C | -22 | 2 | 12* | -3 | 0 | -9 | -5
O=S(=O)(c1ccccc1)c1cnn(-c2ccccc2)c1-c1ccc(Cl)cc1 | -3 | 20* | 1 | -6 | 0 | 1 | 17*
CCCCN1CC[C@H](C)Oc2cc(Br)ccc2S1(=O)=O | -2 | 1 | 5 | . | . | . | .
Cc1ccc(C2CC(=O)Oc3cc(O)ccc32)cc1 (stereo not given) | -5 | -8 | -10 | 0 | 0 | . | .
COC(=O)[C@]12C[C@H](CC(=O)N3CCN(C(=O)c4ccco4)CC3)C(=O)N(CCC3=CCCCC3)C1=C[C@H](C(C)(C)C)O[C@@H]2C | -5 | 2 | 1 | . | . | . | .
Cc1nn(CC(=O)O)c(C)c1Cl | 0 | 4 | 11* | -1 | 0 | -7 | -3
O=C(O)c1ccc(OCc2occc2C(=O)O)cc1 | 8 | 5 | 13* | -1 | -1 | -8 | -7
O=C(NCCCn1ccnc1)c1nc(Cn2cc(Br)cn2)no1 | 3 | -4 | 0 | 0 | -1 | . | .
